ChEMBL document CHEMBL1156912, “Subtlety of the structure-affinity and structure-efficacy relationships around a nonpeptide oxytocin receptor agonist” (J Med Chem, 2010)
Calls of active or inactive are those of the source. The calls are words filed in the database; no cut-off is given here.

Tests used:
Oxytocin receptor [1] = target: T1, Oxytocin receptor (Homo sapiens, UniProt P30559); assay: Displacement of [3H]AVP from human oxytocin receptor expressed in CHO cells; format: cell-based
T1 sequence (P30559 whole entry): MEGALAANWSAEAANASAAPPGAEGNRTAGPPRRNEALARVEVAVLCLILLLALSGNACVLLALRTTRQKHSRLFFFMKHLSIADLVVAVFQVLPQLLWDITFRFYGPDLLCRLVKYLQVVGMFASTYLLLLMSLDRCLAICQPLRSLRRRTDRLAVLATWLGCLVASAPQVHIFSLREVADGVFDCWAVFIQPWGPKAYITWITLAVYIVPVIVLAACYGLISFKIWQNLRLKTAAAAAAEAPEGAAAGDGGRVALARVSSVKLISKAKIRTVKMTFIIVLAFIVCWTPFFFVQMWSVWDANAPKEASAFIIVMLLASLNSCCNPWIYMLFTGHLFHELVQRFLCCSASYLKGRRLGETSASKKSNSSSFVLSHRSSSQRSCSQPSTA
Method in brief: (§1)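 Membranes came from CHO cells stably expressing the human receptor; OT-R and V1a-R cells were treated overnight with 5 mM butyrate. Membrane protein was 10–15 μg (OT, V1a) or 5 μg (V2), incubated 30 min at 30 °C in 50 mM Tris-HCl, 5 mM MgCl2, 1 mg/mL BSA, pH 7.4, with 1–2 nM [3H]AVP and competitor 0.1 pM–100 μM. Nonspecific binding: 10 μM AVP. Filtration, then Ki via Cheng–Prusoff. Mean ± SEM of ≥3 experiments in triplicate.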

[2] = target: T2, Oxytocin receptor (Homo sapiens) (UniProt P30559); assay: Activity at human oxytocin receptor expressed in CHO cells assessed as inhibition of agonist-induced inositol phosphate accumulation at 10 uM; format: functional, cell-based; design: scale not given: the % may be the effect or the level left
T2 sequence (whole entry): T1 sequence (P30559 whole entry)

Vasopressin V1a receptor [3] = target: T3, Vasopressin V1a receptor (Homo sapiens, UniProt P37288); assay: Displacement of [3H]AVP from human vasopressin V1a receptor expressed in CHO cells; format: cell-based; method in brief: as §1
Target sequence in this assay (P37288 whole entry): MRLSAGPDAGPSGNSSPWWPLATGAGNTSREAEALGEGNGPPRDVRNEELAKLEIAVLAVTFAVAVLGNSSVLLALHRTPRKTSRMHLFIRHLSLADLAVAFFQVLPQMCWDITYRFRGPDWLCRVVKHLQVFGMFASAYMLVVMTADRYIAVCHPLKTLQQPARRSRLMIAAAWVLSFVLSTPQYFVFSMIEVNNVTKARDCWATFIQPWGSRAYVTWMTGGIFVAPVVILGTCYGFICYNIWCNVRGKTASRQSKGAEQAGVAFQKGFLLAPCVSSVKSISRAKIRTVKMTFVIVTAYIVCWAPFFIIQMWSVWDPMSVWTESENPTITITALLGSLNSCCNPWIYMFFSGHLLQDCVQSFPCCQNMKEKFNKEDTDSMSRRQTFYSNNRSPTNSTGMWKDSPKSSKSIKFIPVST

Vasopressin V1a receptor [4] = target: T3, Vasopressin V1a receptor; assay: Activity at human vasopressin V1a receptor expressed in CHO cells assessed as inositol phosphate accumulation at 1 uM; format: functional, cell-based
Method in brief: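 Human V1a-expressing CHO cells, 80000 cells/well, exposed to ligand for 30 min at 37 °C. IP1 was measured by HTRF IP-One. EC50 (K_act) from the dose–response curve. Emax is relative to the 1 μM AVP maximum. Weak responses are reported as % of AVP maximum at 1 μM ligand.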
Target sequence in this assay (P37288 whole entry, looked up): as the sequence (P37288 whole entry) above

Vasopressin V1a receptor [5] = target: T3, Vasopressin V1a receptor; assay: Activity at human vasopressin V1a receptor expressed in CHO cells assessed as inhibition of agonist-induced inositol phosphate accumulation; format: functional, cell-based
Method in brief: (§2)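 Human V1a receptor in stably transfected CHO cells, seeded at 80000 cells/well overnight. Cells were preincubated 10 min at 37 °C with ligand (10 fM–100 μM, ≤1% final DMSO), then challenged with 2 nM AVP for 30 min. IP1 was read by IP-One HTRF. K_inact was derived by Cheng–Prusoff-type correction using AVP K_act 1.20 nM. Fixed-concentration lines are % inhibition, n = 2.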
Target sequence in this assay (P37288 whole entry, looked up): as the sequence (P37288 whole entry) above

Vasopressin V2 receptor [6] = target: T4, Vasopressin V2 receptor (Homo sapiens, UniProt P30518); assay: Displacement of [3H]AVP from human vasopressin V2 receptor expressed in CHO cells; format: cell-based; method in brief: as §1
Vasopressin V2 receptor [7] = target: T4, Vasopressin V2 receptor; assay: Activity at human vasopressin V2 receptor expressed in CHO cells assessed as cAMP accumulation at 1 uM; format: functional, cell-based
Method in brief: (§3)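 V2-R agonism in CHO cells at 1000 cells/well, stimulated 30 min at 37 °C in D-MEM containing 0.1 mM Ro-20-1724 and 1 mg/mL BSA. cAMP was read by cAMP dynamic 2 HTRF. K_act from the sigmoidal fit. Emax is % of the 0.1 μM AVP response. Single-concentration values are % of AVP maximum.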

[8] = target: T2, Oxytocin receptor (Homo sapiens); assay: Activity at human oxytocin receptor expressed in CHO cells assessed as inhibition of agonist-induced inositol phosphate accumulation at 1 uM; format: functional, cell-based; design: scale not given: the % may be the effect or the level left
Vasopressin V2 receptor [9] = target: T4, Vasopressin V2 receptor; assay: Activity at human vasopressin V2 receptor expressed in CHO cells assessed as inhibition of agonist-induced cAMP accumulation at 1 uM; format: functional, cell-based
Vasopressin V1a receptor [10] = target: T3, Vasopressin V1a receptor; assay: Activity at human vasopressin V1a receptor expressed in CHO cells assessed as inhibition of agonist-induced inositol phosphate accumulation at 1 uM; format: functional, cell-based; design: scale not given: the % may be the effect or the level left; method in brief: as §2
Target sequence in this assay (P37288 whole entry, looked up): as the sequence (P37288 whole entry) above

[11] = target: T2, Oxytocin receptor (Homo sapiens); assay: Activity at human oxytocin receptor expressed in CHO cells assessed as inositol phosphate accumulation at 1 uM; format: functional, cell-based
Method in brief: (§4)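 Agonist mode on CHO cells stably expressing human OT receptor: 30 min at 37 °C with ligand, 10 fM–100 μM, ≤1% final DMSO. IP1 accumulation was read by IP-One HTRF, ΔF from the 665/620 ratio. K_act is the EC50 from the sigmoidal fit. Emax is % of the 1 μM OT maximal response. Single-concentration lines are % of OT maximum, n = 2. Mean of ≥3 experiments in triplicate.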

Oxytocin receptor [12] = target: T1, Oxytocin receptor; assay: Activity at human oxytocin receptor expressed in CHO cells by NFAT-luciferase gene reporter assay; format: cell-based
Vasopressin V2 receptor [13] = target: T4, Vasopressin V2 receptor; assay: Activity at human vasopressin V2 receptor expressed in CHO cells assessed as inhibition of agonist-induced cAMP accumulation; format: functional, cell-based
Vasopressin V1a receptor [14] = target: T3, Vasopressin V1a receptor; assay: Activity at human vasopressin V1a receptor expressed in CHO cells by NFAT-luciferase gene reporter assay; format: cell-based
Target sequence in this assay (P37288 whole entry): as above

Vasopressin V2 receptor [15] = target: T4, Vasopressin V2 receptor; assay: Activity at human vasopressin V2 receptor expressed in CHO cells by cAMP dynamic 2 assay
[16] = target: T2, Oxytocin receptor (Homo sapiens); assay: Activity at human oxytocin receptor expressed in CHO cells assessed as inositol phosphate accumulation; format: functional, cell-based; method in brief: as §4
[17] = target: T2, Oxytocin receptor (Homo sapiens); assay: Activity at human oxytocin receptor expressed in CHO cells assessed as inhibition of agonist-induced inositol phosphate accumulation; format: functional, cell-based
Vasopressin V2 receptor [18] = target: T4, Vasopressin V2 receptor; assay: Activity at human vasopressin V2 receptor expressed in CHO cells assessed as cAMP accumulation; format: functional, cell-based; method in brief: as §3
Vasopressin V2 receptor [19] = target: T4, Vasopressin V2 receptor; assay: Activity at human vasopressin V2 receptor expressed in CHO cells assessed as inhibition of agonist-induced cAMP accumulation at 10 uM; format: functional, cell-based
[20] = target: T2, Oxytocin receptor (Homo sapiens); assay: Activity at human oxytocin receptor expressed in CHO cells assessed as inositol phosphate accumulation up to 100 uM; format: functional, cell-based; method in brief: as §4

T4 sequence (P30518 whole entry): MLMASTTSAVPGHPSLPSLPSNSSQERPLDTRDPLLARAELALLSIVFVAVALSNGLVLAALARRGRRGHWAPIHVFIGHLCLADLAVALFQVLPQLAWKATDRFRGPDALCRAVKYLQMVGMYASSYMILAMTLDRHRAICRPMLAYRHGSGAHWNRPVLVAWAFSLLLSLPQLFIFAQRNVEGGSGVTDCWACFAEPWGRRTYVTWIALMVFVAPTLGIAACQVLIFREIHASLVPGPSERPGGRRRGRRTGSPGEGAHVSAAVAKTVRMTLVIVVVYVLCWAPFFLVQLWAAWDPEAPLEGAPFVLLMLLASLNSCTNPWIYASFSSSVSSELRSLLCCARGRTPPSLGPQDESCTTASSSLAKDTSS

Row | Structure (SMILES) | Ki (Oxytocin receptor [1]; read-out: Ki) | Activity [2] | Ki (Vasopressin V1a receptor [3]; read-out: Ki) | Activity (Vasopressin V1a receptor [4]) | Kinact (Vasopressin V1a receptor [5]) | Ki (Vasopressin V2 receptor [6]; read-out: Ki) | Emax (Vasopressin V2 receptor [7]) | Activity (Vasopressin V2 receptor [7]) | Kinact (Vasopressin V2 receptor [13]) | Kinact [17] | other results
1 | Cc1cc(C(=O)N2Cc3cnn(C)c3Nc3ccccc32)ccc1CNC(=O)N1CCCC1 | > 1000 nM | inactive | 167 nM | inactive | 187 nM | > 1000 nM | 20% |  |  |  | Activity [8]: 37%; Kinact (Vasopressin V2 receptor [9]): inactive
2 | CC(=O)NCc1ccc(C(=O)N2Cc3cnn(C)c3Nc3ccccc32)cc1C | > 5000 nM | inactive | > 5000 nM | inactive |  |  |  |  |  |  | Activity [8]: inactive; Activity (Vasopressin V1a receptor [10]): 27%
3 | COc1cc(OC2CCN(C(C)=O)CC2)ccc1C(=O)N1CCC(N2C(=O)OCc3ccccc32)CC1 |  |  |  | inactive |  |  |  | inactive | inactive |  | Ki (Oxytocin receptor [1]; cho): Not Active; Activity [11]: inactive; EC50 (Oxytocin receptor [12]): 4.6 nM; Ki (Vasopressin V1a receptor [3]; cho): Not Active; Ki (Vasopressin V2 receptor [6]; cho): Not Active; EC50 (Vasopressin V1a receptor [14]): 3200 nM; Activity (Vasopressin V1a receptor [10]): 18%; EC50 (Vasopressin V2 receptor [15]): 37 µM
4 | O=C(Nc1ccc(C(=O)N2CCCCc3ccccc32)cc1)c1ccccc1-c1ccccc1 | 109 nM |  | 2.74 nM | inactive | 63 nM | 0.57 nM |  | inactive | 0.096 nM | 171 nM | Activity [11]: inactive; EC50 (Oxytocin receptor [12]): 63 nM; EC50 (Vasopressin V1a receptor [14]): 14 nM; EC50 (Vasopressin V2 receptor [15]): 0.0076 µM
5 | Cc1cc(C(=O)N2Cc3cccn3Cc3ccccc32)ccc1CNC(=O)N1CCC[C@H]1C(=S)N1CCCN(C)CC1 | 2500 nM | 11% | > 1000 nM | inactive | 754 nM | 3400 nM | 9% |  |  |  | Kact [16]: 110 µM; Emax [11]: 50.6%; Inhibition (Vasopressin V2 receptor [19]): 43%; Activity [20]: inactive

Continued by falling Ki (Oxytocin receptor [1]; read-out: Ki), values first:

Row | Ki (Oxytocin receptor [1]; read-out: Ki) | Activity [2] | Ki (Vasopressin V1a receptor [3]; read-out: Ki) | Activity (Vasopressin V1a receptor [4]) | Kinact (Vasopressin V1a receptor [5]) | Ki (Vasopressin V2 receptor [6]; read-out: Ki) | Emax (Vasopressin V2 receptor [7]) | Activity (Vasopressin V2 receptor [7]) | Kinact (Vasopressin V2 receptor [13]) | Kinact [17] | Structure (SMILES) | other results
6 | 27.8 nM |  | 18 nM | inactive | 32.5 nM | 913 nM |  | inactive | 253 nM | 14.8 nM | Cc1ccn(-c2ccc(C(=O)N3Cc4cnn(C)c4Nc4ccccc43)cc2C)n1 | 
7 | 17 nM |  | 27 nM | inactive | 13 nM | 29 nM | 94% |  |  | 69 nM | Cc1ccn(-c2ccc(C(=O)N3Cc4cnn(C)c4Nc4ccccc43)c(Cl)c2)n1 | Activity [16]: inactive; Kact (Vasopressin V2 receptor [18]): 8.4 nM; Activity (Vasopressin V2 receptor [9]): inactive
